ChEMBL document CHEMBL4406856, “Structure based design, synthesis and in vitro antitumour activity of tiazofurin stereoisomers with nitrogen functions at the C-2' or C-3' positions” (Eur J Med Chem, 2019)
Activity calls are given as the source filed them. The rule behind the calls is not given here.

Legend:
[1] = system: K562; test: Induction of apoptosis in human K562 cells assessed as 85 kDa PARP level incubated for 72 hrs by Western blot analysis (reference value: 100%); assay type: functional
Procedure, shortened: (§1)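 K562 cells treated for 72 h; Bcl-2, BAX, caspase 3 precursor (32 kDa), caspase 3 active subunit (18 kDa) and PARP (112 and 85 kDa) measured by Western blot and expressed as % of untreated control.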

[2] = system: Jurkat; test: Potency index, ratio of doxorubicin IC50 to compound IC50 for cytotoxicity against human Jurkat cells incubated for 72 hrs by MTT assay; assay type: functional
[3] = system: K562; test: Potency index, ratio of tiazofurin IC50 to compound IC50 for cytotoxicity against human K562 cells incubated for 72 hrs by MTT assay; assay type: functional
[4] = system: MRC5; test: Cytotoxicity against human MRC5 cells assessed as reduction in cell viability incubated for 72 hrs by MTT assay; assay type: cell-based; conditions: MRC5, 72 h
Procedure, shortened: (§2)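 Colorimetric MTT assay on human tumour lines K562 (chronic myeloid leukemia), HL-60 (promyelocytic leukemia), Jurkat (T cell leukemia), Raji (Burkitt's lymphoma), HT-29 (colorectal adenocarcinoma), HeLa (cervix adenocarcinoma) and normal lung fibroblast MRC-5; cells exposed to compounds for 72 h.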

[5] = system: K562; test: Induction of apoptosis in human K562 cells incubated for 24 hrs by annexin V FITC and propidium iodide staining based flow cytometry relative to control; assay type: functional; parameters: concentration or dose not given beside the values
[6] = system: K562; test: Induction of apoptosis in human K562 cells incubated for 72 hrs by annexin V FITC and propidium iodide staining based flow cytometry relative to control; assay type: functional; parameters: concentration or dose not given beside the values
Procedure, shortened: (§3)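 K562 cells treated for 72 h, stained with Annexin V-FITC/propidium iodide and analysed by flow cytometry. Apoptotic, necrotic and live fractions scored as percent of gated cells; specific apoptosis and specific necrosis calculated from these counts.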

[7] = system: K562; test: Potency index, ratio of doxorubicin IC50 to compound IC50 for cytotoxicity against human K562 cells incubated for 72 hrs by MTT assay; assay type: functional
[8] = system: K562; test: Induction of necrosis in human K562 cells incubated for 24 hrs by annexin V FITC and propidium iodide staining based flow cytometry relative to control; assay type: functional; parameters: concentration or dose not given beside the values
[9] = system: K562; test: Induction of apoptosis in human K562 cells assessed as 112 kDa PARP level incubated for 72 hrs by Western blot analysis (reference value: 100%); assay type: functional; procedure, shortened: as §1
[10] = system: K562; test: Cell cycle arrest in human K562 cells assessed as accumulation in S phase incubated for 24 hrs by propidium iodide staining based flow cytometry (reference value: 48.38%); assay type: functional
Procedure, shortened: (§4)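 Exponentially growing K562 cells treated for 24 or 72 h, untreated cells as control; cells stained with propidium iodide and DNA content read by flow cytometry. Phase distribution (subG1, G0/G1, S, G2/M) taken from one-parameter histograms, subG1 scored as hypodiploid, apoptotic cells.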

[11] = system: HeLa; test: Potency index, ratio of doxorubicin IC50 to compound IC50 for cytotoxicity against human HeLa cells incubated for 72 hrs by MTT assay; assay type: functional
[12] = system: K562; test: Induction of apoptosis in human K562 cells assessed as Bcl2 level incubated for 72 hrs by Western blot analysis (reference value: 100%); assay type: functional; procedure, shortened: as §1
[13] = system: HT-29; test: Potency index, ratio of doxorubicin IC50 to compound IC50 for cytotoxicity against human HT-29 cells incubated for 72 hrs by MTT assay; assay type: functional
[14] = system: HT-29; test: Potency index, ratio of tiazofurin IC50 to compound IC50 for cytotoxicity against human HT-29 cells incubated for 72 hrs by MTT assay; assay type: functional
[15] = system: K562; test: Induction of apoptosis in human K562 cells assessed as Bax level incubated for 72 hrs by Western blot analysis (reference value: 100%); assay type: functional; procedure, shortened: as §1
[16] = system: HT-29; test: Antiproliferative activity against human HT-29 cells assessed as reduction in cell growth incubated for 72 hrs by MTT assay; assay type: functional, cell-based; conditions: HT-29, 72 h
Procedure, shortened: as §2, with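 “h. IC50 taken as concentration giving 50% growth inhibition versus untreated control.” for “h.”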

[17] = system: Jurkat; test: Antiproliferative activity against human Jurkat cells assessed as reduction in cell growth incubated for 72 hrs by MTT assay; assay type: functional, cell-based
Procedure, shortened: as §2, with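 “h. IC50 taken as concentration giving 50% growth inhibition versus untreated control.” for “h.”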

[18] = system: K562; test: Genotoxicity in human K562 cells assessed as increase in DNA damage at cytotoxic IC50 incubated for 72 hrs by comet assay; assay type: toxicity, cell-based; conditions: k562, 72 h
Procedure, shortened: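 Modified alkaline comet assay: cells set in agarose on slides, electrophoresed horizontally, stained with ethidium bromide and imaged by fluorescence microscopy. 50 comets scored per sample; mean tail moment used as the DNA-damage measure.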

[19] = system: K562; test: Cell cycle arrest in human K562 cells assessed as accumulation in G0/G1 phase incubated for 24 hrs by propidium iodide staining based flow cytometry (reference value: 36.28%); assay type: functional; procedure, shortened: as §4
[20] = system: Raji; test: Antiproliferative activity against human Raji cells assessed as reduction in cell growth incubated for 72 hrs by MTT assay; assay type: functional, cell-based; procedure, shortened: as §2
[21] = system: K562; test: Cell cycle arrest in human K562 cells assessed as accumulation in S phase incubated for 72 hrs by propidium iodide staining based flow cytometry (reference value: 36.05%); assay type: functional; procedure, shortened: as §4
[22] = system: K562; test: Cell cycle arrest in human K562 cells assessed as accumulation in sub-G1 phase incubated for 24 hrs by propidium iodide staining based flow cytometry (reference value: 1.05%); assay type: functional; procedure, shortened: as §4
[23] = system: HeLa; test: Antiproliferative activity against human HeLa cells assessed as reduction in cell growth incubated for 72 hrs by MTT assay; assay type: functional, cell-based
Procedure, shortened: as §2, with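 “h. IC50 taken as concentration giving 50% growth inhibition versus untreated control.” for “h.”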

[24] = system: K562; test: Cell cycle arrest in human K562 cells assessed as accumulation in G2/M phase incubated for 24 hrs by propidium iodide staining based flow cytometry (reference value: 14.29%); assay type: functional; procedure, shortened: as §4
[25] = system: K562; test: Cell cycle arrest in human K562 cells assessed as decrease in cell accumulation at G2/M phase incubated for 72 hrs by propidium iodide staining based flow cytometry relative to tiazofurin; assay type: functional; procedure, shortened: as §4
[26] = system: HL-60; test: Antiproliferative activity against human HL60 cells assessed as reduction in cell growth incubated for 72 hrs by MTT assay; assay type: functional, cell-based; conditions: HL-60, 72 h
Procedure, shortened: as §2, with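 “h. IC50 taken as concentration giving 50% growth inhibition versus untreated control.” for “h.”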

[27] = system: K562; test: Cell cycle arrest in human K562 cells assessed as accumulation in G2/M phase incubated for 72 hrs by propidium iodide staining based flow cytometry (reference value: 15.45%); assay type: functional; procedure, shortened: as §4
[28] = system: K562; test: Cell cycle arrest in human K562 cells assessed as accumulation in SubG1 phase incubated for 72 hrs by propidium iodide staining based flow cytometry (reference value: 3.07%); assay type: functional; procedure, shortened: as §4
[29] = system: Jurkat; test: Potency index, ratio of tiazofurin IC50 to compound IC50 for cytotoxicity against human Jurkat cells incubated for 72 hrs by MTT assay; assay type: functional
[30] = system: K562; test: Cell cycle arrest in human K562 cells assessed as accumulation in G0/G1 phase incubated for 72 hrs by propidium iodide staining based flow cytometry (reference value: 45.43%); assay type: functional; procedure, shortened: as §4
[31] = system: K562; test: Antiproliferative activity against human K562 cells assessed as reduction in cell growth incubated for 72 hrs by MTT assay; assay type: functional, cell-based; conditions: K562, 72 h; procedure, shortened: as §2
[32] = system: K562; test: Induction of apoptosis in human K562 cells assessed as reduction in cell membrane integrity at cytotoxic IC50 incubated for 72 hrs by acridine orange and ethidium bromide double staining based fluorescence microscopy; assay type: functional
[33] = system: HeLa; test: Potency index, ratio of tiazofurin IC50 to compound IC50 for cytotoxicity against human HeLa cells incubated for 72 hrs by MTT assay; assay type: functional
[34] = system: K562; test: Induction of necrosis in human K562 cells incubated for 72 hrs by annexin V FITC and propidium iodide staining based flow cytometry relative to control; assay type: functional; parameters: concentration or dose not given beside the values; procedure, shortened: as §3
[35] = system: K562; test: Induction of apoptosis in human K562 cells assessed as 18 kDa Caspase 3 active subunit level incubated for 72 hrs by Western blot analysis (reference value: 100%); assay type: functional; procedure, shortened: as §1
[36] = system: K562; test: Induction of apoptosis in human K562 cells assessed as 32 kDa Caspase 3 precursor level incubated for 72 hrs by Western blot analysis (reference value: 100%); assay type: functional; procedure, shortened: as §1

IC50 [16]: 5 nM
IC50 [17]: 3.6 nM
IC50 [20]: 3.85 µM
IC50 [23]: 12 nM
IC50 [26]: 9.39 µM
IC50 [31]: 35 nM
Compound: NC(=O)c1csc([C@@H]2O[C@H](CO)[C@H](N)[C@H]2O)n1
Activity [1]: 104.95%
Ratio IC50 [2]: 5 - 30
Ratio IC50 [3]: 11 - 318
IC50 [4]: > 100 µM
Activity [5]: 6.35%
Activity [6]: 34.37%
Ratio IC50 [7]: 5 - 30
Activity [8]: -0.99%
Activity [9]: 84.76%
Activity [10]: 35.75%
Ratio IC50 [11]: 5 - 30
Activity [12]: 164.9%
Ratio IC50 [13]: 5 - 30
Ratio IC50 [14]: 11 - 318
Activity [15]: 240.62%
Activity [18]: Toxic
Activity [19]: 55.65%
Activity [21]: 32.99%
Activity [22]: 3.87%
Activity [24]: 4.72%
fold change (FC) [25]: 2 - 2.4
Activity [27]: 13.77%
Activity [28]: 12.78%
Ratio IC50 [29]: 11 - 318
Activity [30]: 40.45%
Activity [32]: Active
Ratio IC50 [33]: 11 - 318
Activity [34]: 20.43%
Activity [35]: 172.46%
Activity [36]: 1465.64%
